# MPTP block – blocks calcium-induced mitochondrial swelling; isolated mouse mitochondria, Ca2+ swelling absorbance, 30 min; hit rate 1.4% among 360,000; inhibition, % at 10 µM; AID 602449;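 active means inhibition of 50% or more, scaled per plate between neutral and stimulator controls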;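 further: 0% = DMSO wells given calcium and 100% = 1 mM EGTA wells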
# MT1-MMP act inh – inhibitors of human MT1-MMP activation; P50281; HT1080 RFP-PRO-GFP cells, GFP/RFP ratio fluorescence, overnight; percent of plate control window, DMSO zero; GFP/RFP ratio change, % at 20 µM; hit rate 0.061% among 360,000;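 active means GFP/RFP ratio change of at least 30% with cell ATP level not reduced by more than half and red fluorescence within 50% of control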
#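 Assay system: RFP-PRO-GFP reporter HT1080 cells; read-out basis: GFP/RFP fluorescence ratio; benchmarks: DMSO wells and RFP-L50D-GFP cells; doses: 20 µM single dose, 1% DMSO; schedule: overnight cell settling, then overnight compound exposure, 37 °C, 5% CO2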
# ADAM10 inh – inhibitors of human ADAM10; recombinant ADAM10, EDANS/DABCYL FRET peptide cleavage, 3 h; O14672; hit rate 0.62% among 370,000; inhibition, % at 7 µM;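 active means inhibition above a per-campaign cutoff equal to the mean of compounds falling between control-based bounds plus 3 SD, cut at about 20% in these data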;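 further: 0% = DMSO wells while the 100% control is not disclosed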
# NR3A LBD binder – modulators (binders) of human NR3A ligand-binding domain; Tm shift relative to glycine control, % at 25 µM; AID 1259313; hit rate 2.5% among 340,000; NR3A LBD differential scanning fluorimetry, Tm shift; 0% = protein alone, 100% = glycine-bound protein;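 active means melting temperature shift of at least 10% of the positive control shift, at one fixed dose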
# SKN-1 inh – C. elegans SKN-1 inhibition. inhibition, % at 21.8 µM. C. elegans VP596 Pgst-4::GFP/RFP ratio, acrylamide-induced, 24 h. AID 624304. hit rate 0.49% among 360,000;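 active means interference check ratio from 0.5 to 1.5 plus GFP to RFP signal ratio inhibition reaching or exceeding a fixed threshold, cut at about 30% in these data, passing the limit was not always enough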
# ADAM17 inh – inhibitors of human ADAM17 | recombinant ADAM17, EDANS/DABCYL FRET peptide cleavage | P78536 | inhibition, % at 6.95 µM | hit rate 0.83% among 370,000 | AID 720648;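 active means inhibition above the mean of compounds lying between control limits plus 3 SD, set per campaign, cut at about 8.5% in these data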;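 further: 0% = DMSO-only wells as the low control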
# Target sequence (P78536 215-824 limits assumed): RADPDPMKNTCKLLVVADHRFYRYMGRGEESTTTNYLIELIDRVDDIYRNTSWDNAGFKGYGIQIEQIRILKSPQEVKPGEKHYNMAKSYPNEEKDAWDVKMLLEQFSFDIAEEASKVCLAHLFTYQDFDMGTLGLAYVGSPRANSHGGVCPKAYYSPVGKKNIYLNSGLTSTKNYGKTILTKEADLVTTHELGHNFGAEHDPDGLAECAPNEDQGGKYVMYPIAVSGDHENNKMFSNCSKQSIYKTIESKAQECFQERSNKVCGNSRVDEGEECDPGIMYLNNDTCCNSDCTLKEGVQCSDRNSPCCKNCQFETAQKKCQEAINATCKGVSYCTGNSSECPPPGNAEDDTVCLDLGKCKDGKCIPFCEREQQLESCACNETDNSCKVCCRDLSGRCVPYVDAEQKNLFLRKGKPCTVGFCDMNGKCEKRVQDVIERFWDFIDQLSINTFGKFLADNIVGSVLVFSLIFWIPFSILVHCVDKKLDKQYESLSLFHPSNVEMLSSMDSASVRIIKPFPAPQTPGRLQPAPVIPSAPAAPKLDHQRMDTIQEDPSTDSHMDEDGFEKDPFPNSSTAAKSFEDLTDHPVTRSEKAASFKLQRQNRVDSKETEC
# * hit, by the source's call; nt = no result given. Only some compounds are listed: those with a hit (about 4.7% of all), similar ones and a draw of the others.
SMILES,MPTP block,MT1-MMP act inh,ADAM10 inh,NR3A LBD binder,SKN-1 inh,ADAM17 inh
O=C(O)c1ccc(N/N=C/c2c[nH]c3ccccc23)cc1,3,1,-20,10*,1,-7
COc1ccc(CN(CC(=O)NCc2ccc(F)cc2)C(=O)c2csnn2)cc1,1,-1,3,1,13,-1
COc1cc(/C=C(\C#N)c2ccccn2)ccc1OCc1ccc(Cl)cc1,1,-3,10,14*,12,5
CCn1nnnc1SCC(=O)c1cccc(OC)c1,0,1,2,-2,3,0
CCc1cc(C(=O)Nc2cc(S(=O)(=O)N(C)C)ccc2C)sc1C,2,1,3,-1,1,-2
Cc1cc(O)c(-c2cc(C(=O)Nc3ccc(S(=O)(=O)N4CCOCC4)cc3)[nH]n2)cc1C,18,-2,6,32*,-7,2
COc1ccc(-c2csc(NC(=O)CN3C(=O)C4CC=CCC4C3=O)n2)cc1OC (stereo not drawn),-1,2,-1,-1,16,-4
COCCNC(=O)Cc1ccc(F)cc1,0,1,-2,0,-5,-3
CCCCC(=O)N(C)c1c(C)nc2ccc(C(=O)NCCOc3ccc(OC)cc3)cn12,-2,-2,-10,nt,1,-3
COc1cccc(/C=N/Nc2cc(Cl)nc(C)n2)c1O,-2,-6,-4,-1,-5,-4
CCC(CO)Oc1cc(NC(=O)c2ccccc2F)c2ncn(C(C)C)c2c1 (stereo not drawn),-1,4,-4,2,6,-2
CCOC(=O)c1c(N)sc2c1CCSC2,-2,-13,-35,0,37*,-17
O=C(CN1C(=O)C(=O)N(Cc2ccccc2)C1=O)Nc1cc(Cl)cc(Cl)c1,23,5,4,26*,-7,-2
C=CCn1c(SC)nnc1-c1cccc([N+](=O)[O-])c1,0,11,1,-3,11,3
Oc1ccc(-c2cc(-c3ccc(O)cc3)nc(-c3ccccc3)n2)cc1,2,-2,-8,29*,1,-3
Cc1ccc(Nc2c(-c3ccc(N4CCOCC4)cc3)nc3ncccn23)cc1,-1,-3,-15,2,-11,-4
CCOC(=O)c1sc(-c2ccc(F)cc2)cc1NC(=O)Nc1ccccc1OC,4,0,-7,3,11,-2
Clc1ccc(C2=NNC(=NCc3ccc4c(c3)OCO4)SC2)cc1,3,-7,11,-7,8,12*
COc1cccc(COC(=O)C2CCN(S(=O)(=O)c3ccc(C)cc3)CC2)c1OC,-2,0,-2,2,2,2
Cc1ccc(S(=O)(=O)Nc2ccc3c(c2)n(C)c(=O)n3C)c(C)c1,-2,8,1,0,4,0
COc1ccc(N2CCN(S(=O)(=O)c3ccc(C(=O)NCc4ccco4)cc3)CC2)cc1,3,-3,-4,28*,4,-4
CC(=O)N1CCc2cc(C(=O)CN3CCCCC3)ccc21,-2,1,-15,13*,3,2
Cc1cc(Nc2ncc(Cl)cc2Cl)n(-c2ccccc2)n1,3,-7,-2,11*,12,3
COCCNC(=O)C1(C)Cc2c(-c3cccc(C(F)(F)F)c3)ccnc2O1 (stereo not drawn),0,-3,-14,nt,3,-5
CCOC(=O)c1c(CSC(=N)N)n(-c2ccc(Br)cc2)c2cc(Br)c(OC(C)=O)cc12,-2,-7,5,-4,5,-5
SMILES,MPTP block,MT1-MMP act inh,ADAM10 inh,NR3A LBD binder,SKN-1 inh,ADAM17 inh
COCc1cc(N2CCN(c3ccccc3F)CC2)nc(-c2ccccc2)n1,0,-4,-3,1,4,-5
CCN(CC)c1ccc(C(=S)N2CCN(c3ccccc3)CC2)cc1,0,-4,1,1,32*,-1
CCc1cc(-c2[nH]ncc2-c2ccc(OC)cc2)c(O)cc1O,2,-3,10,41*,-6,0
C=CCc1ccccc1OCC(=O)OCCNC(=O)c1cccnc1,0,0,-7,20*,8,-1
COC(=O)COc1cccc(NS(=O)(=O)c2ccc(NC(C)=O)cc2)c1,2,2,-2,14*,15,-2
O=[N+]([O-])c1ccc(O)c(/C=N/n2c(CO)nc3ccccc32)c1,11,5,0,-11,-3,-2

# Screens from PubChem.
